Experimental findings from paper PMC7316630 (Nature immunology, 2020) are described below.

Counter-ions that a name gives are not always drawn. Peptide text beside a SMILES is read from it. * marks the point of attachment. Cbz = O=C(OCc1ccccc1)*; CH2F = FC*

The subject of one assay is LPS-primed iBMDMs. Description: Immunoblot of caspase-1, GSDMD, pro-IL-1β cleavage and IL-1β release. It is filed as cell-based, mouse. Conditions: 1 hr before nigericin; lysates 1 hr later. In a few lines: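 Mouse iBMDMs were pretreated for 1 hr with test compound, Bay 11-7082, necrosulfonamide or z-VAD-fmk, then given nigericin. Whole cell lysates and culture supernatants were harvested 1 hr after nigericin and immunoblotted with the indicated antibodies. Data come from three independent experiments.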

For another assay, the target named is T1, human GSDMD (Homo sapiens, UniProt P57764).
T1 sequence (P57764 1-484): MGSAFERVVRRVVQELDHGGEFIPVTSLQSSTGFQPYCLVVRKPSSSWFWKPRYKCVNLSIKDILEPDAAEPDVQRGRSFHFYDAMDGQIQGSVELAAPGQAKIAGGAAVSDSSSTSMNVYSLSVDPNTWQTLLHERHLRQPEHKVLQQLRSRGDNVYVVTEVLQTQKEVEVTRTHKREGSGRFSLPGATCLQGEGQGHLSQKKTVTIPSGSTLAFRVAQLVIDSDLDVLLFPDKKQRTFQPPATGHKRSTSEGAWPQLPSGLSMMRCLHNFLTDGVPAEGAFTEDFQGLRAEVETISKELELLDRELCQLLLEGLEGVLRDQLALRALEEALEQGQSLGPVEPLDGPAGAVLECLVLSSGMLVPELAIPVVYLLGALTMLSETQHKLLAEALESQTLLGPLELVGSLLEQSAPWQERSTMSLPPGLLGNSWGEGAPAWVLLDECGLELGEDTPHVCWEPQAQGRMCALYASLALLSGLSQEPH
The assay is classed as biochemical. Conditions: for Inhibition of GSDMD and caspase-11-mediated liposome leakage (in words): GSDMD 0.3 μM plus caspase-11 0.15 μM, LDC7559 at up to 50 μM.

Assay [1] relates to LPS-primed THP-1 cells. Description: ASC speck formation, immunofluorescence. It is filed as cell-based, human. Conditions: 30 μM, 1 hr before nigericin; 20 min after nigericin. In a few lines: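 THP-1 cells were differentiated with 50 nM PMA for 36 hrs, primed with LPS (1 μg/ml) for 4 hrs, and pretreated with test compound, vehicle or z-VAD-fmk, then given nigericin (20 μM). Cells on coverslips were fixed in 4% paraformaldehyde for 15 min, permeabilized in 0.1% Triton X-100 for 5 min and blocked in 5% BSA for 1 hr. ASC was then immunostained.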

Assay [2] concerns LPS-primed THP-1 cells. Description: Immunoblot of caspase-1, GSDMD, pro-IL-1β cleavage and IL-1β release. Particulars: 30 μM, 1 hr before nigericin. It is filed as cell-based, human. On the technique in general: Immunoblotting shows a protein as a band on a membrane.
A further assay concerns THP-1. Description: Nigericin-induced IL-1β secretion, ELISA. Conditions: potency comparable to z-VAD-fmk. The assay is classed as cell-based, human. (ELISA stands for enzyme-linked immunosorbent assay.)
A further assay concerns Mouse iBMDMs. Description: AIM2 inflammasome cell death, poly. It is filed as cell-based. Conditions: 5–40 μM, 1 hr pretreatment, 4 hrs.
The next assay has as its system HT-29 cells. Description: Necroptosis induced by TNF, SMAC mimetic and z-VAD-fmk, CellTiter-Glo. The assay is classed as cell-based. Conditions: disulfiram 10 and 50 μM, NSA 2 μM, Nec 10 μM; 1 hr pretreatment; 24 hrs. In a few lines: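 HT-29 cells were pretreated for 1 hr. Necroptosis was then induced with TNF (20 ng/ml), SMAC mimetic (100 nM) and z-VAD-fmk (20 μM). Viability was read 24 hrs later as ATP by CellTiter-Glo luminescence.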

Another assay deals with T2, pre-cleaved mouse GSDMA3 (Mus musculus, UniProt Q5Y4Y6).
T2 sequence (Q5Y4Y6 with tags, fused parts or gaps limits assumed): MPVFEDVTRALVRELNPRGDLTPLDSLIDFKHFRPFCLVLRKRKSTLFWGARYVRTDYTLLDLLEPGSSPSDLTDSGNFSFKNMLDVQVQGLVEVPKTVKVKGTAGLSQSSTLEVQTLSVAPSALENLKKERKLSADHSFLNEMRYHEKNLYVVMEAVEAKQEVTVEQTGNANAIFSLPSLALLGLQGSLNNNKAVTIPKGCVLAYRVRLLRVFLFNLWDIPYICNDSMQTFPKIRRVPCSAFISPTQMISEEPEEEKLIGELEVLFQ
Description: Liposome leakage by pre-cleaved GSDMA3. Particulars: pre-cleaved mouse GSDMA3 0.3 μM. The assay is classed as biochemical.

A further assay has as its system C57BL/6J mice. Description: LPS-induced sepsis, survival. Particulars: LPS 25 mg/kg; 50 mg/kg i.p. 4 hrs before and daily after LPS. The assay is classed as in vivo, mouse.
For another assay, the system named is LPS-primed THP-1. Description: LPS + nigericin cell death with or without Cu. The assay is classed as cell-based, human. Particulars: with versus without Cu(II).
In the next assay the test system is iBMDM. Description: LPS transfection-induced IL-1β secretion, ELISA. It is filed as cell-based, mouse. Particulars: 2.5 h; potency comparable to z-VAD-fmk.
Assay [3] has as its system LPS-primed THP-1 cells. Description: GSDMD membrane staining and pyroptotic bubbles, confocal microscopy. The assay is classed as cell-based, human. Particulars: 30 μM; 30 min after nigericin. In a few lines: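 PMA-differentiated THP-1 cells were primed with LPS (1 μg/ml, 4 hrs), pretreated for 1 hr and given nigericin. They were fixed (4% PFA), permeabilized (0.1% Triton X-100), blocked (5% BSA) and stained with an in-house mouse monoclonal anti-GSDMD antibody. Confocal images were scored for cells with membrane GSDMD staining and pyroptotic bubbles across 40 high-power fields per sample, in 5 independent experiments. Two-tailed Student's t-test was used.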

In the case of `Cc1ccc(S(=O)(=O)/C=C/C#N)cc1` [Bay 11–7082], the “Proteolytic processing of caspase-1, GSDMD and pro-IL-1β” value (from here on “Proteolytic processing”) in the assay on LPS-primed iBMDMs is recorded as “inhibited”. Besides, the “Inhibition of GSDMD and caspase-11-mediated liposome leakage (in words)” value (shortened to “Inhibition … (in words)”) on human GSDMD is given as “moderately inhibited”.

As to `CCN(CC)C(=S)SSC(=S)N(CC)CC` [C-23, tetraethylthiuram disulfide], in the assay with LPS-primed THP-1 cells [1], the ASC speck formation entry was “only modestly inhibited”. Besides, the “IL-1β in culture supernatant” value in the assay with LPS-primed THP-1 cells [2] (immunoblot) is given as “no IL-1β was detected”. The “Nigericin-induced IL-1β secretion” value with THP-1 was “inhibited”. In the assay on Mouse iBMDMs, the “Effect on AIM2 inflammasome-triggered cell death” value is listed as “impaired cell death in a dose-dependent manner”. Besides, the “Effect on necroptosis (cell viability)” value in the assay on HT-29 cells was “no effect”. Further, at pre-cleaved mouse GSDMA3, the “Inhibition of pore formation of pre-cleaved GSDMA3” value is recorded as “did not inhibit”. Further, the “Survival of Casp1–/– mice” value in the assay with C57BL/6J mice is given as “protected”. The “Decrease of IC50 for inhibiting pyroptosis with Cu(II)” value with LPS-primed THP-1 was found to be 24 fold. In addition, in the assay with iBMDM, the “LPS transfection-induced IL-1β secretion” value is recorded as “inhibited”. Moreover, the “Incubation time at which inhibition of liposome leakage was seen” value on human GSDMD (preincubation with GSDMD 2–90 min, 0–5.6 μM) is recorded as at most 2 min.

Take `COC(=O)/C=C/C(=O)OC` [DMF, dimethyl fumarate]: the “Inhibition … (in words)” value on human GSDMD was “hardly any activity”.

On to `COc1ccccc1-c1cc2n(n1)Cc1ccc(NC(C)=O)cc1OC2` [LDC7559], for which the “Inhibition … (in words)” value at human GSDMD was “no activity”.

In the case of `COc1nccnc1NS(=O)(=O)c1ccc(NC(=O)/C=C/c2ccc([N+](=O)[O-])s2)cc1` [NSA, necrosulfonamide], the “Proteolytic processing” value with LPS-primed iBMDMs is “inhibited”. The “Effect on necroptosis (cell viability)” value in the assay on HT-29 cells is on record as “blocked”. For the same molecule, the “Inhibition … (in words)” value on human GSDMD is reported as “moderately inhibited”.

In the case of `CN(C)C/C=C/C(=O)Nc1cc2c(Nc3ccc(F)c(Cl)c3)ncnc2cc1O[C@H]1CCOC1` [afatinib], the “Inhibition … (in words)” value at human GSDMD is listed as “hardly any activity”.

`C=CC(=O)N1CCC[C@@H](n2nc(-c3ccc(Oc4ccccc4)cc3)c3c(N)ncnc32)C1` [ibrutinib]: the “Inhibition … (in words)” value at human GSDMD is given as “hardly any activity”.

In the case of `CN1C(=O)C(Cc2c[nH]c3ccccc23)NC1=S` (centres unmarked) [necrostatin-1], the “Effect on necroptosis (cell viability)” value in the assay with HT-29 cells is listed as “blocked”.

In the case of `COC(=O)C[C@H](NC(=O)[C@H](C)NC(=O)[C@@H](NC(=O)OCc1ccccc1)C(C)C)C(=O)CF` [z-VAD-fmk] (Cbz-Val-Ala-Asp(OMe)-CH2F), the ASC speck formation entry in the assay on LPS-primed THP-1 cells [1] is reported as “not inhibited”. Besides, the “Proteolytic processing” value in the assay with LPS-primed THP-1 cells [2] (lysates 1 hr later) is “inhibited the processing of all 3 proteins”. Moreover, the “GSDMD membrane staining and appearance of pyroptotic bubbles” value with LPS-primed THP-1 cells [3] is “completely blocked”.
